Assay results gathered from unrelated publications.
Target: Serine/threonine-protein kinase LATS1 (LATS1, Homo sapiens, UniProt O95835)
One construct used (O95835 1-1130): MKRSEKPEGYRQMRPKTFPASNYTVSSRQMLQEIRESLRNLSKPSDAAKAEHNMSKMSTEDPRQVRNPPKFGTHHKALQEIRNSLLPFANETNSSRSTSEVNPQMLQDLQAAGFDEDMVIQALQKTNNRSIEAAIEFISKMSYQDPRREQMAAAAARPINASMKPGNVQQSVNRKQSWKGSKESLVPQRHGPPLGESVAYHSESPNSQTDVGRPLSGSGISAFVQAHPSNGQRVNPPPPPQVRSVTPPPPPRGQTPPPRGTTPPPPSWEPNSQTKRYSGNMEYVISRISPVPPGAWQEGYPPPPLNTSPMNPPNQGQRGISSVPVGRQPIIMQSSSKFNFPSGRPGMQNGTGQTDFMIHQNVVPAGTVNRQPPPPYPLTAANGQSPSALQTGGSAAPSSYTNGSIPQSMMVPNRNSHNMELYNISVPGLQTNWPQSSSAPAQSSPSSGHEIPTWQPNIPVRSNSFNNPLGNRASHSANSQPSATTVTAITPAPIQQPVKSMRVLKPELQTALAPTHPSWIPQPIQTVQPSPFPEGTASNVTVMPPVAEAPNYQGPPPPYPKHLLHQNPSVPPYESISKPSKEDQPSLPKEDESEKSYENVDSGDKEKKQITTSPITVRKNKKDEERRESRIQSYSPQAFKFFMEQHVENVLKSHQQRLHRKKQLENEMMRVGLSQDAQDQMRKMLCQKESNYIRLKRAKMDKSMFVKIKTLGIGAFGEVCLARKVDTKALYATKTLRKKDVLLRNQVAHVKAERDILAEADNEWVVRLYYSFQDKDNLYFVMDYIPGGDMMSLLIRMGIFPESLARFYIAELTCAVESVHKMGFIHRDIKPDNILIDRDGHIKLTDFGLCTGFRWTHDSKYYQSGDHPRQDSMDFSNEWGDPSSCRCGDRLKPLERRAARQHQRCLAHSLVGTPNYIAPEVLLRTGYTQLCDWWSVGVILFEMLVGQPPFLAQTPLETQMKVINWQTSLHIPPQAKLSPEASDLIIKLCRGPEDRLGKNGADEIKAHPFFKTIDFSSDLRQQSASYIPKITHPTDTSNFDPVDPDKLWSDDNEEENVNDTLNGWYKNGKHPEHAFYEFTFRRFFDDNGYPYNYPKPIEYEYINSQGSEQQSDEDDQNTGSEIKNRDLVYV

Compound	test	setting	endpoint	value
Cn1cnc(Br)c1C1=CN(c2ncnc3[nH]cnc23)CCS1	enzyme activity, inhibitor, radiometric	50 nM	inhibition	51.5%
O=C(NC[C@@H]1[C@H]2CN(C(=O)OCc3cc(C(F)(F)F)cc(C(F)(F)F)c3)C[C@@H]12)c1ccc2[nH]nnc2c1	cell-free assay, competition with immobilised ligand	1 µM	remaining binding	96%
CC(C)(O)[C@H]1CC[C@H](Nc2ccc3ncc(-c4cccc(C(F)(F)F)c4)n3n2)CC1	enzyme activity, inhibitor	1 µM	remaining activity	96.1%
CC(=O)N1CCC(c2ccc(C(=O)NC(=N)N)cc2C(F)(F)F)CC1	cell-free assay, competition with immobilised ligand	1 µM	remaining binding	72%
Cc1ccc(C(=O)Nc2ccc(CN3CCN(C)CC3)c(C(F)(F)F)c2)cc1C#Cc1cnc2cccnn12	enzyme activity, inhibitor	23.5 nM	remaining activity	93%
COc1cccc2c(NCc3ccccc3)nc(-n3c(N)nc4ccccc43)nc12	target engagement in cells, inhibitor, chemoproteomics	20 mM	inhibition	-30.5%
O=C(Nc1cnn(-c2csc(C(=O)NC3COC3)c2)c1)Nc1ccccc1Cl	enzyme activity, inhibitor	5 µM	remaining activity	106%
CC1CCCN1c1nccc(-c2cnn3ncccc23)n1 (stereo not shown)	binding	1 µM	remaining binding	100%
Cc1sc(C(=O)NC2COC2)cc1-n1cc(NC(=O)Nc2c(F)cccc2Cl)cn1	enzyme activity, inhibitor	10 µM	remaining activity	97.2%
Nc1ncnc2occ(-c3ccc(NC(=O)Nc4cc(C(F)(F)F)ccc4F)cc3)c12	cell-free assay, inhibitor	20 µM	remaining signal	33%
CN1CCN(c2cnc3c(C4CCN(C(=O)c5ccc(OC(F)(F)F)cc5N)CC4)ncnc3c2)CC1	cell-free assay, competition with immobilised ligand	1 µM	remaining binding	81%
CCCCNc1ncc2c(-c3ccc(F)cc3)nn(C[C@H]3CC[C@H](N)CC3)c2n1	target engagement in cells, inhibitor, chemoproteomics	20 mM	inhibition	7.3%
COc1cc(-c2cc(-c3ccc(N4CCNCC4)cc3)cnc2C)cc(OC)c1OC	enzyme activity, inhibitor	1 µM	inhibition	7%
